# Columns and labels:
# [1] = molecular target: Kappa-type opioid receptor (Cavia porcellus) (UniProt P41144); details: Ileum, 20 nM
# [2] = molecular target: T1, Kappa-type opioid receptor (Rattus norvegicus, UniProt P34975); experiment: Effect on binding to wild-type opioid receptor kappa 1 using [3H]diprenorphine in transiently expressed […] HEK293 cells; assay type: cell-based
# Outline: (§1)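 Run in 25 mM HEPES pH 7.4 for 90 min at room temperature, filtered and scintillation counted. Nonspecific binding defined with 10 µM naltrexone. Ki from IC50 by Cheng-Prusoff, mean ± SE of three experiments in duplicate.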
# [3] = molecular target: Kappa-type opioid receptor (Cavia porcellus) (UniProt P41144); experiment: Opioid antagonist potency towards opioid receptor kappa 1 determined in guinea pig ileum preparation; assay type: functional, tissue-based
# Outline: (§2)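 Electrically stimulated guinea pig ileal longitudinal muscle. Antagonist at 100 nM unless noted (some at 20 nM) was preincubated 15 min, then concentration-response curves to κ agonist ethylketazocine or µ agonist morphine were run with and without antagonist in the same tissue. IC50 ratio taken from the curves; Ke = [antagonist]/(IC50 ratio − 1). Mean ± SEM, n in parentheses.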
# [4] = molecular target: Delta-type opioid receptor (Mus musculus) (UniProt P32300); experiment: Opioid antagonist potency, determined in mouse vas deferens (MVD) preparation, using DADLE (delta-opioid) as agonist, expressed as IC50 ratio; assay type: functional
# Sequence of Delta-type opioid receptor (Mus musculus) (P32300 whole entry): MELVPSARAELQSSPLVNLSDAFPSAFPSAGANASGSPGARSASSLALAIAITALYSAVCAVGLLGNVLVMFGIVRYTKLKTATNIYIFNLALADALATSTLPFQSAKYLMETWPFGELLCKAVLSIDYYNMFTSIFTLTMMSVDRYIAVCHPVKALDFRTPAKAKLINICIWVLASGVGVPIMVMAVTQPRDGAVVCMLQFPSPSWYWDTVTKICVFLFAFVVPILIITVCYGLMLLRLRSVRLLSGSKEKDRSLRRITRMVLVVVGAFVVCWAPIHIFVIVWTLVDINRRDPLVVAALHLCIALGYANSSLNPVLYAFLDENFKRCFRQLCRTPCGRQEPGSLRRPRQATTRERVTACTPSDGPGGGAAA
# Outline: (§3)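 Electrically stimulated mouse vas deferens. Antagonist, normally 100 nM, preincubated 15 min before concentration-response curves to δ agonist DADLE, obtained with and without antagonist in the same preparation. IC50 ratio from the curves; Ke = [antagonist]/(IC50 ratio − 1), not computed when ratio <1. Mean ± SEM.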
# [5] = molecular target: Delta-type opioid receptor (Mus musculus) (UniProt P32300); experiment: Opioid antagonist potency, determined in mouse vas deferens (MVD) preparation, using DADLE (delta-opioid) as agonist (Ke=antagonist/IC50 ratio -1); assay type: functional
# Outline: as §3
# [6] = molecular target: Delta-type opioid receptor (Mus musculus, UniProt P32300); experiment: Binding affinity towards mouse delta-opioid receptor was determined using [3H]diprenorphine as radioligand
# Sequence of Delta-type opioid receptor (P32300 whole entry): as above
# Outline: as §1
# [7] = molecular target: Kappa-type opioid receptor (Cavia porcellus) (UniProt P41144); experiment: Opioid antagonist potency, determined in the guinea pig ileum (GPI) preparation, by employing EK (kappa-opioid) as agonist, expressed as IC50 ratio; assay type: functional, tissue-based
# Outline: as §2
# [8] = molecular target: T1, Kappa-type opioid receptor; experiment: Binding affinity towards rat opioid receptor kappa 1 was determined using [3H]diprenorphine radioligand
# Outline: as §1
# [9] = molecular target: Mu-type opioid receptor (Rattus norvegicus, UniProt P33535); experiment: Binding affinity towards rat mu-opioid receptor was determined using [3H]diprenorphine as radioligand
# Sequence of Mu-type opioid receptor (P33535 whole entry): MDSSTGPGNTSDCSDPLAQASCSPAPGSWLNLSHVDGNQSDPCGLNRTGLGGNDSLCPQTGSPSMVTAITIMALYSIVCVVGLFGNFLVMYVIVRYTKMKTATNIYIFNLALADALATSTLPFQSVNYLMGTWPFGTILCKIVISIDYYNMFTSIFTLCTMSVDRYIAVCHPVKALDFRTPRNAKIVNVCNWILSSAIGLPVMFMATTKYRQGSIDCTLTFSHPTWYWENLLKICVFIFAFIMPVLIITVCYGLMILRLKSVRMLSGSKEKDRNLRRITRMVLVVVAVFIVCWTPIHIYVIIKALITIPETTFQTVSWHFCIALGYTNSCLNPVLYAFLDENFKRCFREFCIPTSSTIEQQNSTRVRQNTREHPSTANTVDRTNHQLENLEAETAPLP
# Outline: as §1
# [10] = molecular target: Mu-type opioid receptor (Cavia porcellus) (UniProt P97266); experiment: Opioid antagonist potency, determined in guinea pig ileum (GPI) preparation, using morphine (mu-opioid) as agonist, expressed as IC50 ratio; assay type: functional, tissue-based
# Sequence of Mu-type opioid receptor (Cavia porcellus) (P97266 whole entry): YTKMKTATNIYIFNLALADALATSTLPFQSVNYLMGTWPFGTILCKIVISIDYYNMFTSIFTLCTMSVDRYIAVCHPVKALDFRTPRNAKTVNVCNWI
# Outline: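 Morphine concentration-response curves in electrically stimulated guinea pig ileal longitudinal muscle, run with and without antagonist (100 nM unless noted, 15 min preincubation) in the same preparation. Result expressed as the IC50 ratio of agonist with versus without antagonist.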
# [11] = molecular target: Mu-type opioid receptor (Cavia porcellus) (UniProt P97266); details: Ileum, 20 nM
# [12] = molecular target: Kappa-type opioid receptor (Rattus norvegicus, UniProt P34975, E297A); experiment: Effect on binding to kappa(Glu297Ala) opioid receptor, using [3H]diprenorphine in transiently expressed […] HEK293 cells; assay type: cell-based
# Sequence of Kappa-type opioid receptor (Rattus norvegicus, UniProt P34975, E297A) (P34975 whole entry E297A): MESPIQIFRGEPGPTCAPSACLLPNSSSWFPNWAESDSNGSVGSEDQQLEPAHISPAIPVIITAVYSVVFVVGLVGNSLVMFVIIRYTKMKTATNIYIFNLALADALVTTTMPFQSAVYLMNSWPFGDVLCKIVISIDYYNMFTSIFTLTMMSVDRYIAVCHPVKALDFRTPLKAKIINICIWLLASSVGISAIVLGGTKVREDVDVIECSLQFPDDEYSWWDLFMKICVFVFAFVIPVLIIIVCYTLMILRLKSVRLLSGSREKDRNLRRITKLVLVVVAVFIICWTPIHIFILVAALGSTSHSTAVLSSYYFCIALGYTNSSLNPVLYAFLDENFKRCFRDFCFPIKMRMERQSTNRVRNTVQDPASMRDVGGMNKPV
# Outline: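 Rat κ receptor carrying the Glu297Ala mutation, subcloned in pcDNA3, was transiently expressed in HEK-293 cells by calcium phosphate transfection. Ki was derived by Cheng-Prusoff.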
# [13] = molecular target: Mu-type opioid receptor (Cavia porcellus) (UniProt P97266); experiment: Opioid antagonist potency, determined in guinea pig ileum (GPI) preparation, using morphine (mu-opioid) as agonist (Ke=antagonist/IC50 ratio -1); assay type: functional, tissue-based
# Outline: as §2
# Sequence of Kappa-type opioid receptor (Cavia porcellus) (P41144 whole entry): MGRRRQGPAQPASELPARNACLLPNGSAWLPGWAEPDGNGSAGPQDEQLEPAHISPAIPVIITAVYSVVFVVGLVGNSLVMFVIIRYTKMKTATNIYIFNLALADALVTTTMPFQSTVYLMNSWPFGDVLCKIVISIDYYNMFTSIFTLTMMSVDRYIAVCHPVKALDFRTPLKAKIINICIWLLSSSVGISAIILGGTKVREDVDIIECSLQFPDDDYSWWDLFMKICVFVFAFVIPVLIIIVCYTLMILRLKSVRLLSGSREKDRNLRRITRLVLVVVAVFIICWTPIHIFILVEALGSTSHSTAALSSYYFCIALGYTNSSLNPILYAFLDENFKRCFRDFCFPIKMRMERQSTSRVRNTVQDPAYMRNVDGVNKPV
# T1 sequence (P34975 whole entry): as the sequence (P34975 whole entry E297A) above, with A297E counted along it
Compound,IC50 ratio [1],Ki [2] [nM],Ke [3] [nM],IC50 ratio [4],Ke [5] [nM],Ki [6] [nM],IC50 ratio [7],Ki [8] [nM],Ki [9] [nM],IC50 ratio [10],IC50 ratio [11],Ki [12] [nM],Ke [13] [nM]
N=C(N)Nc1ccc2[nH]c3c(c2c1)C[C@@]1(O)[C@H]2Cc4ccc(O)c5c4[C@@]1(CCN2CC1CC1)[C@H]3O5 [GUANIDINONALTRINDOLE],139,0.21,0.16,–,–,–,–,–,–,–,–,–,–
N=C(N)Nc1cccc2[nH]c3c(c12)C[C@@]1(O)[C@H]2Cc4ccc(O)c5c4[C@@]1(CCN2CC1CC1)[C@H]3O5,–,–,80,1.4,263,> 1000,2.3,> 1000,> 1000,0.34,–,–,–
Oc1ccc2c3c1O[C@H]1c4[nH]c5c(c4C[C@@]4(O)[C@@H](C2)N(CC2CC2)CC[C@]314)C[C@@]1(O)[C@H]2Cc3ccc(O)c4c3[C@@]1(CCN2CC1CC1)[C@H]5O4,49.8,–,–,10.4,–,–,–,–,–,–,2.6,–,–
N=C(N)Nc1ccc2c3c([nH]c2c1)[C@@H]1Oc2c(O)ccc4c2[C@@]12CCN(CC1CC1)[C@H](C4)[C@]2(O)C3,–,1.13,–,0.2,–,–,–,–,–,–,–,12.3,–
N=C(N)Nc1cccc2c3c([nH]c12)[C@@H]1Oc2c(O)ccc4c2[C@@]12CCN(CC1CC1)[C@H](C4)[C@]2(O)C3,–,32.7,100,105,0.96,–,2,–,–,1.4,–,47.3,238

# Source: ChEMBL document CHEMBL1134509, “Transformation of a kappa-opioid receptor antagonist to a kappa-agonist by transfer of a guanidinium group from the 5'- to 6'-position of naltrindole” (J Med Chem, 2001)
